According to article PMC4160279 (Journal of the American Chemical Society, 2014):
pKd: −log10 of the molar value.

How the values were obtained:
P dimer VA115 = target: T1, P dimer VA115 (Human calicivirus NLV/VA98115/1998, UniProt Q91H12); assay: Direct ESI-MS assay; format: binding; conditions: n = 3
T1 sequence (Q91H12 227-545): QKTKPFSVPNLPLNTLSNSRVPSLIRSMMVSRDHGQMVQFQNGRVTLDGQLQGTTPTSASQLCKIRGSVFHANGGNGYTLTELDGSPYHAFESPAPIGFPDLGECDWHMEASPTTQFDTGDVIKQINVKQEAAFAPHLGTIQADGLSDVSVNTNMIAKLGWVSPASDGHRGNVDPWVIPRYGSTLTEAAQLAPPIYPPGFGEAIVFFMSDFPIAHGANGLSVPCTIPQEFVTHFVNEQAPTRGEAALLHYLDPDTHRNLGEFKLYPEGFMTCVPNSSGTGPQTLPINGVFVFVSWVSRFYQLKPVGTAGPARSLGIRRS
Procedure, shortened: (§1)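 Recombinant P dimer (P domain residues 222–539, made in E. coli via a GST fusion system) was titrated with at least four initial oligosaccharide concentrations, in triplicate. Example mix: 12 μM dimer, 80 μM ligand, 4 μM reference protein. Bound/free abundance ratios were taken as solution ratios after nonspecific-binding correction. Ka,int was fitted assuming two independent, equivalent sites.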

P dimer VA387 = P dimer VA387 (Human calicivirus NLV/VA98387/1998, UniProt Q913Z3); assay: Direct ESI-MS assay; format: binding; conditions: n = 3
Procedure, shortened: as §1

NoV VA387 P dimer = assay: Direct ESI-MS assay, NoV VA387 P dimer; set-up: species or system human NoV VA387 (GII.4); conditions: intrinsic (per binding site) association constant; aqueous ammonium acetate (200 mM), pH 7, 25 °C
Procedure, shortened: (§2)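 Recombinant P dimer, buffer-exchanged into ammonium acetate and quantified by UV, was mixed (e.g., 12 μM) with ganglioside oligosaccharide (e.g., 80 μM) and reference protein (4 μM). Nanoelectrospray in negative ion mode used capillary −0.8 kV, cone 60 V and source 60 °C. Runs covered ≥4 initial ligand concentrations in triplicate. Ka,int came from bound/free abundance ratios, corrected for nonspecific binding, with two equivalent sites.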

NoV VA115 P dimer = assay: Direct ESI-MS assay, NoV VA115 P dimer; set-up: species or system human NoV VA115 (GI.3); conditions: intrinsic (per binding site) association constant; aqueous ammonium acetate (200 mM), pH 7, 25 °C
Procedure, shortened: as §2

Sequence of P dimer VA387 (Q913Z3 222-539): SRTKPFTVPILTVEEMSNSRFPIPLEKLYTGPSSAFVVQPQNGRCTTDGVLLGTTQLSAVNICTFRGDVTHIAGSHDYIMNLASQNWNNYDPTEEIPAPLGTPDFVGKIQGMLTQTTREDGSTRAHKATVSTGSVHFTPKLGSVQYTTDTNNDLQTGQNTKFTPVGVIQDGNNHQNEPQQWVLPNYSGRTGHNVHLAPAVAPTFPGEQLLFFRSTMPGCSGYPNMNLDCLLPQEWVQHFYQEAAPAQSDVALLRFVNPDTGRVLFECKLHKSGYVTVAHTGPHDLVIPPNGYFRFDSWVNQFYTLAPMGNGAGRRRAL

| Structure (SMILES) | pKd (P dimer VA115) | pKd (P dimer VA387) | Ka,int P dimer VA387 (NoV VA387 P dimer) | Ka,int P dimer VA115 (NoV VA115 P dimer) [M^–1] | Ka,int (P dimer VA115) [M⁻¹] |
| --- | --- | --- | --- | --- | --- |
| CC(=O)N[C@H]1[C@H](O[C@@H]2[C@H](O[C@]3(C(=O)O)C[C@H](O)[C@@H](NC(C)=O)[C@H]([C@H](O)[C@H](O)CO)O3)[C@@H](O)[C@H](O[C@H]3[C@H](O)[C@@H](O)C(O)O[C@@H]3CO)O[C@@H]2CO)O[C@H](CO)[C@H](O)[C@@H]1O[C@@H]1O[C@H](CO)[C@H](O)[C@H](O[C@]2(C(=O)O)C[C@H](O)[C@@H](NC(C)=O)[C@H]([C@H](O)[C@H](O)CO)O2)[C@H]1O (stereo partly drawn) [GD1a, GD1a ganglioside oligosaccharide (Neu5Aca2-3Galb1-3GalNAcb1-4(Neu5Aca2-3)Galb1-4Glc)] | 2.51 | < 2.00 |  |  |  |
| CC(=O)N[C@H]1[C@H](O[C@@H]2[C@H](O[C@]3(C(=O)O)C[C@H](O)[C@@H](NC(C)=O)[C@H]([C@H](O)[C@@H](CO)O[C@]4(C(=O)O)C[C@H](O)[C@@H](NC(C)=O)[C@H]([C@H](O)[C@H](O)CO)O4)O3)[C@@H](O)[C@H](O[C@H]3[C@H](O)[C@@H](O)C(O)O[C@@H]3CO)O[C@@H]2CO)O[C@H](CO)[C@H](O)[C@@H]1O[C@@H]1O[C@H](CO)[C@H](O)[C@H](O)[C@H]1O (stereo partly drawn) [GD1b, GD1b ganglioside oligosaccharide (Galb1-3GalNAcb1-4(Neu5Aca2-8Neu5Aca2-3)Galb1-4Glc)] | 2.53 |  |  |  |  |
| CC(=O)N[C@H]1[C@H](O[C@@H]2[C@H](O[C@]3(C(=O)O)C[C@H](O)[C@@H](NC(C)=O)[C@H]([C@H](O)[C@@H](CO)O[C@]4(C(=O)O)C[C@H](O)[C@@H](NC(C)=O)[C@H]([C@H](O)[C@H](O)CO)O4)O3)[C@@H](O)[C@H](O[C@H]3[C@H](O)[C@@H](O)C(O)O[C@@H]3CO)O[C@@H]2CO)O[C@H](CO)[C@H](O)[C@@H]1O[C@@H]1O[C@H](CO)[C@H](O)[C@H](O)[C@H]1O (stereo partly drawn) [GD1b] |  |  | do not show any detectable binding | 340 ± 50 |  |
| CC(=O)N[C@H]1[C@H](O[C@@H]2[C@H](O[C@]3(C(=O)O)C[C@H](O)[C@@H](NC(C)=O)[C@H]([C@H](O)[C@@H](CO)O[C@]4(C(=O)O)C[C@H](O)[C@@H](NC(C)=O)[C@H]([C@H](O)[C@H](O)CO)O4)O3)[C@@H](O)[C@H](O[C@H]3[C@H](O)[C@@H](O)C(O)O[C@@H]3CO)O[C@@H]2CO)O[C@H](CO)[C@H](O)[C@@H]1O (stereo partly drawn) [GD2, GD2 ganglioside oligosaccharide (GalNAcb1-4(Neu5Aca2-8Neu5Aca2-3)Galb1-4Glc)] | 2.85 | 2.18 |  |  |  |
| CC(=O)N[C@H]1[C@H](O[C@@H]2[C@H](O[C@]3(C(=O)O)C[C@H](O)[C@@H](NC(C)=O)[C@H]([C@H](O)[C@@H](CO)O[C@]4(C(=O)O)C[C@H](O)[C@@H](NC(C)=O)[C@H]([C@H](O)[C@H](O)CO)O4)O3)[C@@H](O)[C@H](O[C@H]3[C@H](O)[C@@H](O)C(O)O[C@@H]3CO)O[C@@H]2CO)O[C@H](CO)[C@H](O)[C@@H]1O (stereo partly drawn) [GD2] |  |  | 150 ± 60 M^–1 | 700 ± 140 |  |
| CC(=O)N[C@H]1[C@H]([C@H](O)[C@H](O)CO)O[C@@](O[C@H](CO)[C@@H](O)[C@@H]2O[C@@](O[C@H]3[C@@H](O)[C@@H](CO)O[C@@H](O[C@H]4[C@H](O)[C@@H](O)C(O)O[C@@H]4CO)[C@@H]3O)(C(=O)O)C[C@H](O)[C@H]2NC(C)=O)(C(=O)O)C[C@@H]1O (stereo partly drawn) [GD3, GD3 ganglioside oligosaccharide (Neu5Aca2-8Neu5Aca2-3Galb1-4Glc)] | 2.62 | 2.53 |  |  |  |
| CC(=O)N[C@H]1[C@H]([C@H](O)[C@H](O)CO)O[C@@](O[C@H](CO)[C@@H](O)[C@@H]2O[C@@](O[C@H]3[C@@H](O)[C@@H](CO)O[C@@H](O[C@H]4[C@H](O)[C@@H](O)C(O)O[C@@H]4CO)[C@@H]3O)(C(=O)O)C[C@H](O)[C@H]2NC(C)=O)(C(=O)O)C[C@@H]1O (stereo partly drawn) [GD3] |  |  | 340 ± 60 M^–1 | 420 ± 140 |  |
| CC(=O)N[C@H]1[C@H](O[C@@H]2[C@H](O[C@]3(C(=O)O)C[C@H](O)[C@@H](NC(C)=O)[C@H]([C@H](O)[C@H](O)CO)O3)[C@@H](O)[C@H](O[C@H]3[C@H](O)[C@@H](O)C(O)O[C@@H]3CO)O[C@@H]2CO)O[C@H](CO)[C@H](O)[C@@H]1O[C@@H]1O[C@H](CO)[C@H](O)[C@H](O)[C@H]1O (stereo partly drawn) [GM1a, GM1a ganglioside oligosaccharide (Galb1-3GalNAcb1-4(Neu5Aca2-3)Galb1-4Glc)] | 2.60 | 2.54 |  |  |  |
| CC(=O)N[C@H]1[C@H](O[C@@H]2[C@H](O[C@]3(C(=O)O)C[C@H](O)[C@@H](NC(C)=O)[C@H]([C@H](O)[C@H](O)CO)O3)[C@@H](O)[C@H](O[C@H]3[C@H](O)[C@@H](O)C(O)O[C@@H]3CO)O[C@@H]2CO)O[C@H](CO)[C@H](O)[C@@H]1O[C@@H]1O[C@H](CO)[C@H](O)[C@H](O)[C@H]1O (stereo partly drawn) [GM1a] |  |  | 350 ± 80 M^–1 | 400 ± 140 |  |
| CC(=O)N[C@H]1[C@H](O[C@@H]2[C@H](O)[C@@H](O)[C@H](O[C@H]3[C@H](O)[C@@H](O)C(O)O[C@@H]3CO)O[C@@H]2CO)O[C@H](CO)[C@H](O)[C@@H]1O[C@@H]1O[C@H](CO)[C@H](O)[C@H](O[C@]2(C(=O)O)C[C@H](O)[C@@H](NC(C)=O)[C@H]([C@H](O)[C@H](O)CO)O2)[C@H]1O (stereo partly drawn) [GM1b] |  |  | 180 ± 60 M^–1 | 480 ± 110 |  |
| CC(=O)N[C@H]1[C@H](O[C@@H]2[C@H](O[C@]3(C(=O)O)C[C@H](O)[C@@H](NC(C)=O)[C@H]([C@H](O)[C@H](O)CO)O3)[C@@H](O)[C@H](O[C@H]3[C@H](O)[C@@H](O)C(O)O[C@@H]3CO)O[C@@H]2CO)O[C@H](CO)[C@H](O)[C@@H]1O (stereo partly drawn) [GM2] |  |  | 360 ± 90 M^–1 | 700 ± 200 |  |
| CC(=O)N[C@H]1[C@H](O[C@@H]2[C@H](O[C@]3(C(=O)O)C[C@H](O)[C@@H](NC(C)=O)[C@H]([C@H](O)[C@H](O)CO)O3)[C@@H](O)[C@H](O[C@H]3[C@H](O)[C@@H](O)C(O)O[C@@H]3CO)O[C@@H]2CO)O[C@H](CO)[C@H](O)[C@@H]1O[C@@H]1O[C@H](CO)[C@H](O)[C@H](O[C@]2(C(=O)O)C[C@H](O)[C@@H](NC(C)=O)[C@H]([C@H](O)[C@@H](CO)O[C@]3(C(=O)O)C[C@H](O)[C@@H](NC(C)=O)[C@H]([C@H](O)[C@H](O)CO)O3)O2)[C@H]1O (stereo partly drawn) [GT1a, GT1a ganglioside oligosaccharide (Neu5Aca2-8Neu5Aca2-3Galb1-3GalNAcb1-4(Neu5Aca2-3)Galb1-4Glc)] |  |  |  |  | 210 ± 70 |
| CC(=O)N[C@H]1[C@H](O[C@@H]2[C@H](O[C@]3(C(=O)O)C[C@H](O)[C@@H](NC(C)=O)[C@H]([C@H](O)[C@H](O)CO)O3)[C@@H](O)[C@H](O[C@H]3[C@H](O)[C@@H](O)C(O)O[C@@H]3CO)O[C@@H]2CO)O[C@H](CO)[C@H](O)[C@@H]1O[C@@H]1O[C@H](CO)[C@H](O)[C@H](O[C@]2(C(=O)O)C[C@H](O)[C@@H](NC(C)=O)[C@H]([C@H](O)[C@@H](CO)O[C@]3(C(=O)O)C[C@H](O)[C@@H](NC(C)=O)[C@H]([C@H](O)[C@H](O)CO)O3)O2)[C@H]1O (stereo partly drawn) [GT1a] |  |  | do not show any detectable binding | 210 ± 70 |  |
| CC(=O)N[C@H]1[C@H](O[C@@H]2[C@H](O[C@]3(C(=O)O)C[C@H](O)[C@@H](NC(C)=O)[C@H]([C@H](O)[C@@H](CO)O[C@]4(C(=O)O)C[C@H](O)[C@@H](NC(C)=O)[C@H]([C@H](O)[C@@H](CO)O[C@]5(C(=O)O)C[C@H](O)[C@@H](NC(C)=O)[C@H]([C@H](O)[C@H](O)CO)O5)O4)O3)[C@@H](O)[C@H](O[C@H]3[C@H](O)[C@@H](O)C(O)O[C@@H]3CO)O[C@@H]2CO)O[C@H](CO)[C@H](O)[C@@H]1O[C@@H]1O[C@H](CO)[C@H](O)[C@H](O)[C@H]1O (stereo partly drawn) [GT1c] |  |  | <100 M^–1 | 260 ± 110 |  |
| CC(=O)NC1C(OC2C(CO)OC(OC3C(CO)OC(O)C(O)C3O)C(O)C2OC2(C(=O)O)CC(O)C(NC(C)=O)C(C(O)C(CO)OC3(C(=O)O)CC(O)C(NC(C)=O)C(C(O)C(CO)OC4(C(=O)O)CC(O)C(NC(C)=O)C(C(O)C(O)CO)O4)O3)O2)OC(CO)C(O)C1O (stereo not drawn) [GT2] |  |  | <100 M^–1 | 230 ± 50 |  |
| CC(=O)NC1C(O)CC(OC(CO)C(O)C2OC(OC(CO)C(O)C3OC(OC4C(O)C(CO)OC(OC5C(CO)OC(O)C(O)C5O)C4O)(C(=O)O)CC(O)C3NC(C)=O)(C(=O)O)CC(O)C2NC(C)=O)(C(=O)O)OC1C(O)C(O)CO (stereo not drawn) [GT3, GT3 ganglioside oligosaccharide (Neu5Aca2-8Neu5Aca2-8Neu5Aca2-3Galb1-4Glc)] | 2.49 |  |  |  |  |
| CC(=O)NC1C(O)CC(OC(CO)C(O)C2OC(OC(CO)C(O)C3OC(OC4C(O)C(CO)OC(OC5C(CO)OC(O)C(O)C5O)C4O)(C(=O)O)CC(O)C3NC(C)=O)(C(=O)O)CC(O)C2NC(C)=O)(C(=O)O)OC1C(O)C(O)CO (stereo not drawn) [GT3] |  |  | do not show any detectable binding | 310 ± 150 |  |
| CC(=O)NC1C(O)CC(OC2C(O)C(OC3C(CO)OC(O)C(O)C3O)OC(CO)C2OC2OC(CO)C(O)C(OC3OC(CO)C(O)C(O)C3OC3OC(C)C(O)C(O)C3O)C2NC(C)=O)(C(=O)O)OC1C(O)C(O)CO (stereo not drawn) [fucosyl-GM1] |  |  | 460 ± 150 M^–1 | 600 ± 130 |  |
